Data set [1] concerns Candida albicans. Description: Antifungal activity against Candida albicans ATCC 10231 at 125 ug/ml by NCCLS method. The class given is functional, organism-based.
Data set [2] relates to Nakaseomyces glabratus. Description: Antifungal activity against Candida glabrata ATCC 48435 at 125 ug/ml by NCCLS method. Format: functional, organism-based.
The test system of data set [3] is Vero (Chlorocebus sabaeus). The experiment in a line: Cytotoxicity against African green monkey Vero cells assessed as reduction in cell viability at MIC80 after 24 hrs by CellTiter 96 non-radioactive cell proliferation assay.
In data set [4] the test system is Candida albicans. The experiment in a line: Antifungal activity against Candida albicans ATCC 10231 by NCCLS method. Format: functional. Put shortly: (§1)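 Broth dilution per NCCLS yeast reference method, in HEPES-buffered RPMI with 1% DMSO. MIC80 is the lowest concentration giving more than 80% growth inhibition versus positive (no-drug) controls. Read by visual scoring, not absorbance. Highest level tested 125 µg/mL.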

The subject of data set [5] is Nakaseomyces glabratus. Description: Antifungal activity against Candida glabrata ATCC 48435 by NCCLS method. Format: functional. Put shortly: as §1
Data set [6] deals with Vero. The experiment in a line: Cytotoxicity against african green monkey Vero cells assessed as reduction in cell viability at MIC80 after 24 hrs by CellTiter 96 non-radioactive cell proliferation assay relative to control. Format: cell-based. Conditions: chlorocebus sabaeus. The method in brief:
(§2)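 Cells exposed for 24 h at 37 °C, 5% CO2, to compound diluted in medium at the antifungal MIC and at 5, 10 and 100× MIC. Tetrazolium dye added for 1–4 h, then stop solution for 1 h at room temperature. Formazan read at 570 nm. Viability is the drug-well/no-drug (1% DMSO) control absorbance ratio, with control set to 100%. 0.1% saponin served as the death control. Triplicates, mean ± SD.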

The test system of the next data set is HepG2. Description: Cytotoxicity against human HepG2 cells assessed as reduction in cell viability at 100 times MIC80 after 24 hrs by CellTiter 96 non-radioactive cell proliferation assay. The class given is cell-based. Conditions: hepg2, 24 h. The method in brief: as §2
In data set [7] the test system is Vero. Description: Cytotoxicity against african green monkey Vero cells assessed as reduction in cell viability at 100 times MIC80 after 24 hrs by CellTiter 96 non-radioactive cell proliferation assay. Format: cell-based. Particulars: chlorocebus sabaeus. Put shortly:
as §2

Values after ≈ are worked out from the molar mass of the structure shown. Active and inactive are the calls of the source. No cut-off for these calls is given here.

In the case of `Cc1ccc(S(=O)(=O)N/N=C/c2cc(C)ccc2O)cc1`, the result in the data set on Candida albicans [1] and with Nakaseomyces glabratus [2] was inactive.

For `Cc1ccc(O)c(/C=N/NC(=O)c2ccc([N+](=O)[O-])cc2)c1`, the Activity (in data set [3]; with Vero [6]) was 20% each time. Also, the figures for the MIC80 with Candida albicans [4] and in the data set with Nakaseomyces glabratus [5] were 0.5 µg/mL (≈ 1.67 µM) and 0.125 µg/mL (≈ 0.418 µM), respectively.

Regarding `O=[N+]([O-])c1ccc(S(=O)(=O)N/N=C/c2cc(Br)ccc2O)cc1`, the outcome in the data set on Candida albicans [1] and in the data set on Nakaseomyces glabratus [2] was inactive.

On to `O=C(N/N=C/c1ccccc1O)c1ccc([N+](=O)[O-])cc1`, for which the Activity result in the data set with HepG2 and with Vero [7] was “Non-toxic” in each case. Also, the MIC80 with Candida albicans [4] and against Nakaseomyces glabratus [5] was 0.5 µg/mL (≈ 1.75 µM) throughout.

With `Cc1ccc(S(=O)(=O)N/N=C/c2cc(Br)ccc2O)cc1`, the result with Candida albicans [1] and in the data set on Nakaseomyces glabratus [2] was inactive.

Take `O=S(=O)(N/N=C/c1cc(Br)ccc1O)c1ccc2ccccc2c1`: the result with Candida albicans [1] and in the data set on Nakaseomyces glabratus [2] was inactive.

Regarding `O=S(=O)(N/N=C/c1cc(Cl)ccc1O)c1ccc(Br)cc1`, the result in the data set with Candida albicans [1] and in the data set with Nakaseomyces glabratus [2] was inactive.

For the compound `O=[N+]([O-])c1ccc(O)c(/C=N/NS(=O)(=O)c2ccccc2)c1`, the result with Candida albicans [1] and in the data set on Nakaseomyces glabratus [2] was inactive.

On to `COc1ccc(O)c(/C=N/NS(=O)(=O)c2ccc(Br)cc2)c1`, for which the outcome with Candida albicans [1] and in the data set with Nakaseomyces glabratus [2] was inactive.

On to `O=[N+]([O-])c1ccc(S(=O)(=O)N/N=C/c2ccccc2O)cc1`, for which the result with Candida albicans [1] and in the data set on Nakaseomyces glabratus [2] was inactive.

Consider `O=C(N/N=C/c1cc(Cl)ccc1O)c1ccccc1`, for which the Activity entry with HepG2 and with Vero [7] was “Non-toxic” each time. The MIC80 with Candida albicans [4] and against Nakaseomyces glabratus [5] was 0.5 µg/mL (≈ 1.82 µM) in each case.

Turning to `Cc1ccc(O)c(/C=N/NS(=O)(=O)c2ccccc2)c1`, the result with Candida albicans [1] and with Nakaseomyces glabratus [2] was inactive.

Consider `COc1ccc(O)c(/C=N/NS(=O)(=O)c2ccc(C)cc2)c1`, for which the result in the data set with Candida albicans [1] and in the data set on Nakaseomyces glabratus [2] was inactive.

For the compound `Cc1ccc(S(=O)(=O)N/N=C/c2ccccc2O)cc1`, the outcome in the data set with Candida albicans [1] and in the data set on Nakaseomyces glabratus [2] was inactive. The MIC80 result with Nakaseomyces glabratus [5] is “inactive”.

As to `Cc1ccc(O)c(/C=N/NS(=O)(=O)c2ccc([N+](=O)[O-])cc2)c1`, the outcome with Candida albicans [1] and in the data set on Nakaseomyces glabratus [2] was inactive.

As for `O=S(=O)(N/N=C/c1ccccc1O)c1ccc2ccccc2c1`, the outcome with Candida albicans [1] and in the data set with Nakaseomyces glabratus [2] was inactive.

For the compound `O=S(=O)(N/N=C/c1cc(Cl)ccc1O)c1ccc2ccccc2c1`, the result in the data set on Candida albicans [1] and in the data set with Nakaseomyces glabratus [2] was inactive.

Turning to `COc1ccc(S(=O)(=O)N/N=C/c2cc(Cl)ccc2O)cc1`, the result in the data set on Candida albicans [1] and in the data set on Nakaseomyces glabratus [2] was inactive.

Regarding `Cc1ccc(O)c(/C=N/NS(=O)(=O)c2ccc(Br)cc2)c1`, the outcome with Candida albicans [1] and in the data set on Nakaseomyces glabratus [2] was inactive.

`O=S(=O)(N/N=C/c1ccccc1O)c1ccccc1`: the outcome in the data set on Candida albicans [1] and in the data set with Nakaseomyces glabratus [2] was inactive. The compound also showed an MIC80 with Nakaseomyces glabratus [5] of 125 µg/mL (≈ 452 µM).

Take `Cc1ccc(O)c(/C=N/NC(=O)c2ccccc2)c1`: the Activity (in data set [3]; in the data set with Vero [6]) was 20% in each case. The MIC80 against Candida albicans [4] and against Nakaseomyces glabratus [5] was 1 µg/mL (≈ 3.93 µM) in each case.

On to `Cc1ccc(S(=O)(=O)N/N=C/c2cc(Cl)ccc2O)cc1`, for which the result in the data set with Candida albicans [1] and with Nakaseomyces glabratus [2] was inactive.

With `O=[N+]([O-])c1ccc(S(=O)(=O)N/N=C/c2cc([N+](=O)[O-])ccc2O)cc1`, the outcome in the data set with Candida albicans [1] and with Nakaseomyces glabratus [2] was inactive.

As for `COc1ccc(S(=O)(=O)N/N=C/c2cc(C)ccc2O)cc1`, the outcome with Candida albicans [1] and in the data set with Nakaseomyces glabratus [2] was inactive.

For `Cc1ccc(O)c(/C=N/NS(=O)(=O)c2ccc3ccccc3c2)c1`, the result in the data set with Candida albicans [1] and with Nakaseomyces glabratus [2] was inactive.

Consider `COc1ccc(S(=O)(=O)N/N=C/c2ccccc2O)cc1`, for which the result in the data set on Candida albicans [1] and in the data set on Nakaseomyces glabratus [2] was inactive.

Regarding `N/N=C/c1ccccc1O`, the Activity result in the data set on HepG2 and in the data set on Vero [7] was “Non-toxic” in each case. The MIC80 against Candida albicans [4] amounted to 16 µg/mL (≈ 118 µM); in the data set with Nakaseomyces glabratus [5] it was 4 µg/mL (≈ 29.4 µM).

Take `O=[N+]([O-])c1cc(/C=N/Nc2ccccc2)c(O)c([N+](=O)[O-])c1`: the Activity result in the data set with HepG2 and with Vero [7] was “Non-toxic” throughout. Besides, the MIC80 came out at 2 µg/mL (≈ 6.62 µM) against Candida albicans [4] and 4 µg/mL (≈ 13.2 µM) against Nakaseomyces glabratus [5].

Turning to `COc1ccc(S(=O)(=O)N/N=C/c2cc(Br)ccc2O)cc1`, the result in the data set with Candida albicans [1] and with Nakaseomyces glabratus [2] was inactive.

Turning to `COc1ccc(S(=O)(=O)N/N=C/c2cc([N+](=O)[O-])ccc2O)cc1`, the outcome with Candida albicans [1] and in the data set with Nakaseomyces glabratus [2] was inactive.

Regarding `O=S(=O)(N/N=C/c1ccccc1O)c1ccc(Br)cc1`, the outcome in the data set with Candida albicans [1] and in the data set on Nakaseomyces glabratus [2] was inactive.

Turning to `O=S(=O)(N/N=C/c1cc(Br)ccc1O)c1ccccc1`, the result with Candida albicans [1] and in the data set with Nakaseomyces glabratus [2] was inactive.

As to `O=[N+]([O-])c1ccc(O)c(/C=N/NS(=O)(=O)c2ccc(Br)cc2)c1`, the outcome with Candida albicans [1] and in the data set with Nakaseomyces glabratus [2] was inactive.

With `COc1ccc(O)c(/C=N/NS(=O)(=O)c2ccccc2)c1`, the result with Candida albicans [1] and in the data set on Nakaseomyces glabratus [2] was inactive.

On to `Cc1ccc(S(=O)(=O)N/N=C/c2cc([N+](=O)[O-])ccc2O)cc1`, for which the outcome with Candida albicans [1] and in the data set on Nakaseomyces glabratus [2] was inactive.

As to `COc1ccc(O)c(/C=N/NS(=O)(=O)c2ccc([N+](=O)[O-])cc2)c1`, the outcome in the data set on Candida albicans [1] and in the data set on Nakaseomyces glabratus [2] was inactive.

The values above are taken from ChEMBL document CHEMBL3352109, “Synthesis and antifungal activity of substituted salicylaldehyde hydrazones, hydrazides and sulfohydrazides” (Bioorg Med Chem, 2014).
